High-throughput results as filed in PubChem.
Only some compounds are listed: those with a hit (about 1.9% of all), similar ones and a draw of the others.
PglD DTNB: C. jejuni PglD acetyltransferase inhibitors, primary screen, biochemical, DTNB colorimetric, single point | UDP-N-acetylbacillosamine N-acetyltransferase PglD (Campylobacter jejuni) | purified PglD enzyme, DTNB colorimetric CoA detection | inhibition, % at 12.5 µM | 0.098% of 360,000 active | AID 602405, 2012; in the data active = inhibition above about 16%, passing the limit was not always enough
rRNA inh HTS: reduced GFP signal of wild-type E. coli, primary screen, bacterial rRNA inhibitor project, GFP/RFP fluorescence, OD600, single point; E. coli WT GFP vs humanized-ribosome RFP mutants, 24 h; stronger effect = lower value; DMSO median 0, no signal -100; GFP signal change (wild-type ribosome), % (test concentration not listed); 1.6% of 350,000 active;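 active = significant combined selectivity score with lowered wild-type GFP, culture density cut under 30%, mutant RFP and density less affected; inactive = any of these conditions unmet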
RAD52 inh: RAD52 DNA annealing inhibitors, primary screen, biochemical, FRET, single point, set 2. DNA repair protein RAD52 homolog (Homo sapiens), P43351. inhibition, % at 18.7 µM. recombinant RAD52 DNA annealing, FRET fluorescence. 0.46% of 360,000 active;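 active = every replicate showing at least 50% inhibition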
RAD54 branch: inhibitors of human RAD54 branch migration, primary screen, biochemical, fluorescence, single point; DNA repair and recombination protein RAD54-like (Homo sapiens), Q92698; RAD54 Holliday junction branch migration, FAM/BHQ fluorescence; inhibition, % at 10.4 µM; 0.14% of 360,000 active; AID 602329, 2012;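 active = mean normalized replicate activity at least 40 and at least half of replicates scoring 40 or more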;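 also: 0% = median of neutral control wells and 100% = median of positive control wells; inhibitors cause a drop in the FAM fluorescence signal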
Target sequence (Q92698 whole entry, looked up): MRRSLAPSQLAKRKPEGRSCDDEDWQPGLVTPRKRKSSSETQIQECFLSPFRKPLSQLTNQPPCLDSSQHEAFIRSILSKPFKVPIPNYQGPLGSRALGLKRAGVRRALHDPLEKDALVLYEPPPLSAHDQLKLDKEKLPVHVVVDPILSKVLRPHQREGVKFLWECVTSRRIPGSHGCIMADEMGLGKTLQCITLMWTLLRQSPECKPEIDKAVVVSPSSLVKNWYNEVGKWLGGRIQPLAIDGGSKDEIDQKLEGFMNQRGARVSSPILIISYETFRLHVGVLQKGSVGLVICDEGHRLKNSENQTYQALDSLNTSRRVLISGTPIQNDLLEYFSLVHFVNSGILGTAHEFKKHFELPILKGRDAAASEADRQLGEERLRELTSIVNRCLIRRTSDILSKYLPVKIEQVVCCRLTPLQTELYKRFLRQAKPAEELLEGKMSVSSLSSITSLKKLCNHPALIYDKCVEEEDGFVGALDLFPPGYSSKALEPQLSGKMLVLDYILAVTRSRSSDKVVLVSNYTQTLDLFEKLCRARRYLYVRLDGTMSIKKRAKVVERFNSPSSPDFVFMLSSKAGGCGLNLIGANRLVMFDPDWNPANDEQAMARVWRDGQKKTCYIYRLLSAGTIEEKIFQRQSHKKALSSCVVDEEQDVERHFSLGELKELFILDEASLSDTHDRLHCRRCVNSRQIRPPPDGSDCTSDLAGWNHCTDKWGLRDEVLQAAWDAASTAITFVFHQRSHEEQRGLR
Cneo AK release: Cryptococcus neoformans cell lysis inducers, primary screen, AK release luminescence, single concentration | 0.2% of 360,000 active | lysis activity, % at 15 µM | C. neoformans lysis, adenylate kinase release luminescence, 4 h; normalised: neutral wells 0, clomiphene wells 100 | AID 651654, 2012;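 active = mean lysis activity across replicates of at least 80%, whatever share of replicates individually reach that level; inactive = mean lysis activity below 80%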
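Test system: log-phase Cryptococcus neoformans yeast cells. Input: 5 × 10^6 yeast cells/mL. Medium: fresh YPD growth medium. Doses: single dose. Incubation: static 4 h at 37 °C with compound, 1 h detection. Measured by: luminescent adenylate kinase detection reagent. Read-out: signal increase indicating cell lysis. Benchmarks: Clomiphene.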
Active calls of the source: *; x = no result given; ! = a repeat was not active.

SMILES	PglD DTNB	rRNA inh HTS	RAD52 inh	RAD54 branch	Cneo AK release
O=C(CNC(=S)N(Cc1ccccc1)Cc1ccccc1F)NCc1ccccc1	x	-28.6	-10.1	x	x
C=CCN1c2ccc(Br)cc2C(=O)CS1(=O)=O	1.3	-21.1	-31.6	-7.3	-0.4
O=C(c1ccc(F)cc1F)N1CCCC(c2nc(-c3ccc(F)cc3)no2)C1 (configuration not stated)	4.7	-21.5*	2.5	7.2	0.6
CCNC(=O)[C@@H]1[C@@H](CO)[C@@H]2Cn3c(ccc(-c4ccccc4F)c3=O)[C@H]1N2C(=O)CC	-1.8	-0.3	100.9*	2.3	-2.0
Cc1cc(C)c(C#N)c(Sc2nc(C)c([N+](=O)[O-])c(C)c2C#N)n1	x	8.6	4.0	x	x
COc1ccc(C2CC(=O)Oc3cc(C)c(Cl)cc32)cc1 (configuration not stated)	-1.2	-43.5	-2.1	-12.1	-0.5
COc1ccc2c3c(n(C)c2c1)[C@H](CO)N(C(=O)c1ccncc1)CC31CCN(C)CC1	x	0.6	x	x	x
COc1ccc(N2CCN(C(=O)CSc3nnnn3-c3ccc4c(c3)OCCO4)CC2)cc1	x	-21.5*	-5.5	x	x
C[C@@H]1CN([C@@H](C)CO)C(=O)c2cc(NC(=O)Nc3cccc4ccccc34)ccc2O[C@H]1CN(C)Cc1ccncc1	-3.2	-4.8	1.4	9.0	68.7
C[C@@H]1CN(C)C(=O)Cc2cc(N(C)C)ccc2O[C@@H]1CN(C)C	x	1.6	x	x	x
CC=Cc1ccc2n(c1=O)C[C@@H]1[C@@H](CO)[C@H](C(=O)NCc3ccccn3)[C@H]2N1CC1CC1 (mixture of isomers)	4.9	3.8	-12.5	-12.3	-2.2
COCC#Cc1ccc2c(c1)O[C@@H](CN(C)CC1CCOCC1)[C@H](C)CN([C@@H](C)CO)S2(=O)=O	1.3	-4.5	-9.2	-1.4	37.4
COc1cccc(S(=O)(=O)N(C)C[C@H]2Oc3ncc(-c4cccc(C(=O)N(C)C)c4)cc3C(=O)N([C@@H](C)CO)C[C@@H]2C)c1	3.8	-12.9	5.9	6.7	8.2
COc1ccc(S(=O)(=O)N(C)C[C@@H]2Oc3ccc(NS(=O)(=O)c4ccc(F)cc4)cc3CC(=O)N([C@@H](C)CO)C[C@H]2C)cc1	x	-0.4	-2.6	x	x
CCC(=O)N[C@H]1CC[C@H](CC(=O)NCc2ccccc2OC)O[C@H]1CO	-0.2	2.4	-1.6	0.8	-3.2
O=C(Nc1ccc(S(=O)(=O)N2CCCC2)cc1)c1ccc(OCC2CCCO2)cc1 (configuration not stated)	2.4	-19.8*	-7.3	7.0	1.6
COCC#Cc1cnc2c(c1)C(=O)N([C@H](C)CO)C[C@@H](C)[C@@H](CN(C)C(=O)Nc1ccc(OC)cc1)O2	-3.9	1.7	-6.7	-1.7	97.4*
CN1CCN(c2cc(N3CCN(C(=O)c4ccco4)CC3)c3c4c(onc24)-c2ccccc2C3=O)CC1	-1.1	x	x	54.4*	0.4
Cc1nc(C(=O)N2CCc3c([nH]c4ccccc34)C2c2ccccn2)cs1 (configuration not stated)	x	-19.7*	0.3	x	x
CC(C)[C@@H]1C(=O)N[C@@H](c2ccc3c(c2)OCO3)C/C=C/C[C@H](C)Oc2ccccc2C(=O)N1C	x	-2.6	x	x	x
O=C(CSc1ncnc2c1cnn2-c1ccc(Cl)cc1)NCc1ccc2c(c1)OCO2	0.9	x	x	-6.0	600.1*
c1ccc(CSc2nnnn2-c2ccccc2)cc1	5.1	x	x	24.7	-2.4
COC(=O)C1=NN(C(=O)c2ccc(Br)cc2)C(O)(C(C)(C)C)C1 (configuration not stated)	x	-24.0*	1.8	x	x
O=C(NCc1ccc(Cl)cc1)c1n[nH]c([N+](=O)[O-])c1Cl	x	-14.8*	-5.3	x	x
Cc1ccc(-c2ccc(C3[C@@H]4CN(S(=O)(=O)c5cccc(C)c5)C[C@H]3N4)cc2)cc1 (some centres not stated)	x	x	97.6*	x	x
SMILES	PglD DTNB	rRNA inh HTS	RAD52 inh	RAD54 branch	Cneo AK release
Cc1c(Cl)c([N+](=O)[O-])nn1Cc1ccc(C(=O)Nc2ccc(Cl)cn2)o1	1.6	x	x	-8.3	-4.2
C[C@H](CO)N1C[C@H](C)[C@@H](CN(C)Cc2ccc(C(=O)O)cc2)Oc2ccc(NS(=O)(=O)c3cccs3)cc2CC1=O	x	0.9	1.4	x	x
C[C@@H]1CN([C@H](C)CO)C(=O)c2cc(-c3cncnc3)cnc2O[C@@H]1CN(C)C(=O)c1cccc(F)c1	2.1	4.1	8.0	8.9	-0.1
O=C(N[C@@H]1CC[C@@H](CCn2cc(-c3ccccc3)nn2)O[C@H]1CO)c1ccccc1F	1.0	-0.2	-3.4	0.5	2.5
O=C(O)c1ccc(NS(=O)(=O)c2cccc(C(=O)Nc3ccc(Br)cc3)c2)cc1	6.0	-27.2*	-2.5	-5.1	-0.8
COc1ccc2c3c([nH]c2c1)[C@H](CO)N(C(=O)CN(C)C)CC31CN(CC2CC2)C1	x	3.4	50.2*	x	x
CCN(CC)C(=O)n1cnc(-c2ccccc2)c1-c1ccccc1	x	-10.7	1.2	x	x
CO[C@@H]1CN(C)C(=O)c2ccc(NC(=O)c3ccc(Oc4ccccc4)cc3)cc2OC[C@@H](C)NC[C@H]1C	1.1	-1.2	47.7	-7.8	-1.3
Cc1cccc(N2CCc3c2nc2ccc(Br)cc2c3N)c1	-7.1	-49.3*	-17.0	-11.9	7.8
O=C(NN=C1CCCC1)c1cc(Cl)cc(Cl)c1O	9.7	-28.8*	-18.6	-9.9	-0.9
COC(=O)COc1ccc(C(=O)OC)cc1	2.5	x	x	2.4	-0.1
O=C1c2ccccc2NC(c2cccc(F)c2)N1Cc1ccccc1 (configuration not stated)	6.5	-2.3	1.4	-4.8	0.6
Cc1ccc(C)c(NC(=O)C(=O)NCCc2c[nH]c3ccccc23)c1	1.5	-20.8*	-9.7	4.4	4.9
O=S(=O)(c1ccc(-c2ccccc2)cc1)N1C[C@@H]2N[C@H](C1)[C@@H]2c1ccc(-c2cccnc2)cc1	x	-33.1	72.9*	x	x
CN(C)CCNC(=O)c1ccc2c(=O)n(Cc3ccc(Cl)cc3)c(=S)[nH]c2c1	9.7	-29.2	9.8	7.2	-2.1
Cc1ccc(C2CC(c3cccs3)=NN2C(=O)c2ccc(Br)o2)cc1 (configuration not stated)	-2.3	x	x	-11.9	199.9*
CN1CCc2c(sc(N)c2C(=O)c2ccc(Cl)cc2)C1	3.4	3.4	-62.6	-6.6	164.3*
O=C(O)c1ccn2c(C(=O)c3ccccc3)c(-c3ccccc3)cc2c1	-4.4	-25.8*	-14.0	x	4.1
O=C(Cc1ccc(Cl)cc1Cl)Nc1ccncc1	1.0	-24.7*	-4.8	11.0	2.6
Cn1nc(C(F)(F)F)c(-c2cccc(C(F)(F)F)c2)c1NC(=O)Nc1ccc(F)cc1	0.3	-28.0*	-0.4	-6.9	5.2
CCOC(=O)C1CCN(C2=NC(=O)/C(=C/c3ccc(Cl)cc3)S2)CC1	-2.0	-13.8	-27.4	5.5	-0.6
COc1ccccc1NC(=O)N[C@H]1CC[C@@H](CCn2cc(-c3ccccc3OC)nn2)O[C@@H]1CO	-2.5	1.8	-0.8	4.5	99.1*
O=S(=O)(c1ccc(F)cc1)N1C[C@@H]2N[C@H](C1)C2c1ccc(-c2ccc(F)cc2)cc1 (some centres not stated)	x	3.2	87.1*!	x	x
CS(=O)(=O)N1CC2(C1)[C@H](c1ccccc1)[C@@H](CO)N2C(=O)C1CCC1	x	0.5	-5.0	x	x
C[C@@H]1CN([C@@H](C)CO)C(=O)c2cc(NC(=O)Nc3ccc(F)cc3)ccc2O[C@@H](C)CCCCO[C@H]1CN(C)C(=O)CCCN(C)C	6.3	3.0	51.1*	8.6	3.0
CCS(=O)c1scc(-c2ccc(Cl)cc2)c1C#N (configuration not stated)	x	-31.7*	-5.7	x	x
